This is a sample that favours compounds with a hit; in the whole collection about 1.7% have one here.
TPT1 inhibitor = C. albicans TPT1 enzyme inhibition | recombinant caTPT1, FP RNA substrate dephosphorylation | 300,000 compounds, 0.81% hits | inhibition, % at 5 µM;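 active means inhibition above the mean of all tested compounds plus 3 SD, set per screening campaign, cut at about 24% in these data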;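 further: plate controls were DMSO alone for no effect and ferristatin control at 100 nM for full effect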
HNF4A DNA FP = change in binding of human HNF4 alpha to DNA; HNF4a-FITC DNA binding, fluorescence polarization, 1 h; activity change, % at 10 µM; 360,000 compounds, 0.3% hits; in the data active means activity change above about 30%, passing the limit was not always enough
Target sequence (P41235 whole entry, looked up): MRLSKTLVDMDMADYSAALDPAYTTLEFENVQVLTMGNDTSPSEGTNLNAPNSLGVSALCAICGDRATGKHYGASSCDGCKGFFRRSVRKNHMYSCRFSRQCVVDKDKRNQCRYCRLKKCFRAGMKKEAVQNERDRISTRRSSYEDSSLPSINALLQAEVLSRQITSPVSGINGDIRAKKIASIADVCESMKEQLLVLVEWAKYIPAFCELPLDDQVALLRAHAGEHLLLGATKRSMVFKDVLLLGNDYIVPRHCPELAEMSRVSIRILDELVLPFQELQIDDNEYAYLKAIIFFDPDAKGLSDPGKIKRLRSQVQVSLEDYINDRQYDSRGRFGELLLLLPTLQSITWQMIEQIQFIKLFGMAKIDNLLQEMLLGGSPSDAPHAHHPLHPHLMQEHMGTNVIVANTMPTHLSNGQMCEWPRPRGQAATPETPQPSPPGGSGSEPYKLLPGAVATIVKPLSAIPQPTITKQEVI
IDE inh = inhibits human insulin-degrading enzyme in HEK cells; AID 434962; FAbetaB cleavage, fluorescence polarization; inhibition, % at 5.59 µM; P14735; 320,000 compounds, 0.41% hits;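 active means percent inhibition above the average of all tested compounds plus 3 SD, set per screening campaign, cut at about 16% in these data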;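 further: IDE supplied by intact live HEK cells; FP after avidin binding of uncleaved biotin substrate so inhibition keeps polarization high; 0% = DMSO wells and 100% = 60 µM reference IDE inhibitor Ii1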
CSN deneddyl inh = CSN deneddylation inhibition; Purified CSN, SCF-Nedd8-OG deneddylation, fluorescence polarization; inhibition, % at 12.5 µM; 360,000 compounds, 0.38% hits;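 active means pattern-corrected inhibition above about 35%, with an unprinted fluorescence ratio check between 0.5 and 1.5, limit read from the data, passing the limit was not always enough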;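 further: 0% = enzyme with substrate and 100% = substrate without enzyme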
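Assay system: Purified human Csn5 enzyme expressed in HEK293T cells | Amount: Enzyme 0.24 nM | Measured by: Fluorescence polarization readout | Medium: Tris/NaCl/DTT buffer, pH 7.5 | Compound dosing: One concentration, 12.5 µM, 0.25% DMSO | Times: 90 min incubation of compound, enzyme and substrate at room temperature | Control set: no-enzyme wells high, enzyme-with-substrate wells low | Read-out: % inhibition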
Rpn11 inh = blocks the human proteasome subunit Rpn11. human 26S proteasome, Ub4-pepOG fluorescence polarization; 20S core pre-blocked with epoxomicin. inhibition, % at 20 µM. 360,000 compounds, 0.59% hits;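 active means inhibition at 20 µM, scaled to each plate's controls, above about 33%, limit read from the data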
IDE cell activ = IDE (human) activation, cell-based. P14735. HEK cells, FAbeta-B cleavage, fluorescence polarization; 0% vehicle, 100% cell-free pure enzyme wells. activation, % at 5.96 µM. 340,000 compounds, 0.073% hits. AID 493087;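 active means activation above the mean of all tested compounds plus 3 SD, set per screening campaign, cut at about 17% in these data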
Rpn11 confirm = confirmation of human proteasome Rpn11 inhibitors. shares compounds with Rpn11 inh. purified human 26S proteasome, Ub4-pepOG fluorescence polarization; proteasome pretreated with epoxomicin. 1,900 compounds, 29% hits. AID 602318. inhibition, % at 20 µM
MMP-2 inh = blocks human MMP-2, flagging nonselective RPN11 hits | inhibition, % at 20 µM | AID 602330 | 1,900 compounds, 4% hits | recombinant MMP-2, FRET peptide cleavage fluorescence | shares compounds with Rpn11 inh;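 further: human MMP-2 activated beforehand with APMA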
Thrombin inh = blocks bovine thrombin, flagging nonselective RPN11 hits | inhibition, % at 20 µM | AID 602333 | shares compounds with Rpn11 inh | 1,900 compounds, 13% hits | bovine thrombin cleavage of Ub4-pepOG, fluorescence polarization;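 active means mean inhibition at least 40% at 20 µM, or signal 3 deviations below plate average, so some actives read negative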;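 further: plate controls were thrombin with DMSO for no effect and buffer wells lacking thrombin for full effect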
* hit, by the source's call; · = not tested or not shown; + = active, no number. Unless noted, no stated cut-off is given here; in the data, active means inhibition above about 40%; inactive means the rest.

SMILES	TPT1 inhibitor	HNF4A DNA FP	IDE inh	CSN deneddyl inh	Rpn11 inh	IDE cell activ	Rpn11 confirm	MMP-2 inh	Thrombin inh
COc1ccccc1N1CCN(C(=O)CSc2ncccc2-c2nc3ccccc3[nH]2)CC1	13.2	25.0	1.3	22.6	31.3	-1.1	·	·	·
CCc1ccc(CNC(=O)C2CCCN(c3nnc(C)c4c(C)n(-c5ccccc5)nc34)C2)cc1 (stereo not given)	16.8	18.6	6.0	13.2	60.5*	-0.2	26.5	-136.1	-5.1
COc1ccc2cc(C#N)c(SCC(=O)N3CC(=O)Nc4ccccc43)nc2c1	2.6	-0.6	3.8	-8.0	47.8*	6.3	-4.4	-41.7	-20.4
COc1ccc(-n2nc3c(N4CCC(C(=O)N5CCCCCC5)CC4)nnc(C)c3c2C)cc1	8.5	11.9	10.5	10.9	54.9*	0.9	-1.8	-15.8	-7.7
COc1cc(/C=C2\C=CC(=O)O2)cc(OC)c1	23.7	22.2	0.7	14.4	38.0*	1.9	22.1	-4.2	9.1
Cc1snc(SCc2ccc(F)cc2)c1C#N	-2.2	-2.6	5.8	3.9	0.7	-1.3	·	·	·
O=C(COC(=O)Cc1ccsc1)NCc1ccccc1	1.0	0.4	-1.0	-0.5	39.3*	1.6	-3.2	-14.9	-18.2
COc1ccc(C2=C/C(=C\c3ccc(OC(C)=O)cc3)C(=O)O2)cc1	1.7	3.4	8.8	0.7	-2.2	1.0	·	·	·
Cc1ccc(-n2c(O)c(/C=C3/C(c4ccccc4)=Nc4ccccc43)c(=O)[nH]c2=O)cc1	5.9	4.2	3.0	-11.3	24.8	4.0	·	·	·
Cc1onc(-c2ccccc2)c1C(=O)Nc1sc2c(c1C#N)CCC2	17.5	12.9	-4.5	20.2	20.7	1.6	·	·	·
Cc1cc(C)c(C(O)c2ncc(-c3ccccc3F)[nH]2)c(C)c1 (stereo not given)	·	0.5	·	-3.8	-2.2	·	·	·	·
CC(C)c1ccccc1NC(=O)CNC(C)c1ccc(F)cc1 (stereo not given)	-1.7	0.1	-0.7	-6.9	0.9	·	·	·	·
CN(C)c1ccc(/C=N/NC(=O)c2nnn(-c3nonc3N)c2COc2ccc(F)cc2)cc1	-2.1	-5.2	-3.6	5.0	137.7*	-3.0	-15.0	-37.8	-21.5
O=S(=O)(Nc1ccon1)c1ccc(Br)s1	0.8	39.1*	-2.1	2.0	51.9*	2.1	13.2	-27.5	1.6
O=C(Nc1ccc(-c2nnc(-c3ccccc3)o2)cc1)C(F)(F)F	-4.9	3.5	-0.4	-1.4	43.2*	6.4	-24.2	-14.3	-20.1
O=C(CCN1C(=O)/C(=C/C=C/c2ccccc2)SC1=S)Nc1ccccn1	19.9	18.3	7.9	11.1	37.7*	4.4	-2.2	-9.8	-34.1
O=C(O)c1cc(-c2ccc(/C=N/Nc3ccc([N+](=O)[O-])cn3)o2)ccc1Cl	·	3.3	·	10.3	75.5*	3.5	1.3	-15.0	22.1
Cc1[nH]c2ccccc2c1/C=N/NC(=O)c1ccccc1	0.2	1.1	4.8	-1.9	-8.6	3.1	·	·	·
O=C(NCc1ccncc1)[C@@H]1CCCN1C(=O)[C@H]1CCCN1	·	0.3	·	-5.0	·	·	·	·	·
COC(=O)[C@]12CCCCC=C1N(Cc1cccc3ccccc13)C(=O)[C@H](CC(=O)N1CCCCC1)C2	·	-0.1	·	-5.1	·	·	·	·	·
COc1ccc2c(C)nc(Nc3nc(-c4ccccc4)cc(=O)[nH]3)nc2c1	0.6	15.3	-0.3	24.2	44.9*	-1.6	24.1	-22.6	-4.5
CC(C)(C)Cc1c(-c2cccc(Cl)c2)nc2ccc(Cl)cn12	·	23.9	·	5.7	43.2*	·	-6.0	52.1*	2.5
NC1=NC(=O)/C(=C/c2ccc(-c3ccc(S(N)(=O)=O)cc3)o2)S1	-9.9	-7.0	-2.9	33.6	77.8*	-3.2	89.4*	45.6*	42.0*
CCC1(c2ccccc2)SCC(c2ccccc2)=NC1=O (stereo not given)	·	-0.4	·	-2.1	0.5	-1.1	·	·	·
O=C(Nc1ccc2c(c1)OCO2)c1cc(C2CCCN(C(=O)C3CCCCC3)C2)on1 (stereo not given)	·	5.4	·	-0.2	-8.2	·	·	·	·
SMILES	TPT1 inhibitor	HNF4A DNA FP	IDE inh	CSN deneddyl inh	Rpn11 inh	IDE cell activ	Rpn11 confirm	MMP-2 inh	Thrombin inh
CC(=O)OCC(=O)C1(O)CCC2C3CCC4=CC(=O)C=CC4(C)C3C(O)CC21C (stereo not given)	1.2	5.0	1.5	2.6	-1.4	·	·	·	·
Oc1ccc(CN2CCCc3ccccc32)c2cccnc12	-3.6	-1.1	0.8	-3.0	44.2*	4.4	-10.6	-3.3	-14.4
O=c1cc(O)c2c(=O)n(C3CCCCC3)c3ccccc3c2o1	19.8	-2.4	-5.6	11.3	61.9*	1.2	25.3	-30.1	5.9
CC(C)c1ccc(N(CC(=O)N/N=C/c2ccc(OC3CSC3)cc2)S(=O)(=O)c2ccccc2)cc1	-2.5	-2.9	7.9	-2.2	39.9*	3.4	-19.2	-5.3	-19.2
O=C(O)c1cn(C2CC2)c2cc(N3CCN(S(=O)(=O)c4ccc5c(c4)OCCO5)CC3)c(F)cc2c1=O	0.8	3.2	-0.5	1.4	101.8*	5.6	15.9	-10.3	14.0
Cc1cccc(OCC(=O)NNC(=O)c2cc(S(=O)(=O)N(C)C)ccc2N2CCCC2)c1	·	1.2	-7.3	0.3	41.7*	5.7	34.3	-10.7	-4.1
CCOc1ccc(/C=C/C(=O)c2c(O)c3ccccc3oc2=O)cc1	5.6	2.6	-4.7	-1.2	3.9	4.7	·	·	·
CCC(c1nnnn1-c1c(C)cccc1C)N1CCN(c2ccccn2)CC1 (stereo not given)	·	-0.7	·	1.4	·	·	·	·	·
CCCCOc1ccc(-c2nc(/C=N/c3nccs3)c(O)o2)cc1	4.7	2.1	2.1	-19.0	8.8	3.0	·	·	·
CC(=Cc1ccccc1)C=C1SC(=S)N(CCCC(=O)Nc2ccc(C(=O)O)cc2)C1=O	·	6.2	·	13.8	15.9	·	·	·	·
COC(=O)C(C)N1C(=O)S/C(=C\c2cc(C)n(-c3ccccn3)c2C)C1=O (stereo not given)	-0.8	14.6	-0.6	0.6	136.1*	6.0	0.9	-24.9	0.8
CC(=O)NC1(c2ccccc2)CCN(c2cc(C)nc(-c3ccccc3)n2)CC1	13.6	0.1	-6.5	-2.6	4.5	3.4	·	·	·
Fc1ccc(N2CCN(C3=Nc4cccc5cccc3c45)CC2)cc1	19.3	14.8	1.8	11.1	41.8*	1.4	8.2	-24.9	-0.3
